Compound activity deposited in PubChem BioAssay by Broad Institute.
Hits are enriched below; roughly 2.9% of the tested compounds scored in any of these assays.
FGF22 binding: FGF22 (human) thermal shift binding. Q9HCT0. recombinant FGF22 thermal shift, SYPRO orange fluorescence; percent of sucrose octasulfate shift, DMSO zero. activity (Tm shift, normalised), % at 9.99 µM. 340,000 tested, 1.5% active. AID 651658;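 active = mean Tm shift, scaled 0 neutral to 100 positive control, at about 1.3% or above, every replicate too, limit read from the data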
Target sequence (Q9HCT0 whole entry, looked up): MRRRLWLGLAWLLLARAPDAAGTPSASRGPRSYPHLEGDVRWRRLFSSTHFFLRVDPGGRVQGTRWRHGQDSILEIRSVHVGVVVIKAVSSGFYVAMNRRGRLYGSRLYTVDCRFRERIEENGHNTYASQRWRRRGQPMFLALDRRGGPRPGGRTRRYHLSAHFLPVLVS
Ecoli rRNA inh: inhibitors of bacterial rRNA selective over humanized ribosomes; E. coli WT GFP vs humanized-ribosome RFP mutants, fluorescence, 24 h; stronger effect = lower value; DMSO median 0, no signal -100; GFP signal change (wild-type ribosome), % (concentration not given with the values); 350,000 tested, 1.6% active; AID 720706;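 active = significant combined selectivity score with lowered wild-type GFP, culture density cut under 30%, mutant RFP and density less affected; inactive = any of these conditions unmet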
Vif inh: HIV Vif inhibition; HEK293T cells, Vif self-association by quenched fluorescence, imaging, 24 h; inhibition, % at 7.49 µM; 340,000 tested, 0.35% active; in the data active = inhibition above about 50%, passing the limit was not always enough
PglD inh: blocks C. jejuni PglD acetyltransferase activity | AID 602405 | inhibition, % at 12.5 µM | 360,000 tested, 0.098% active | purified PglD enzyme, DTNB colorimetric CoA detection; in the data active = inhibition above about 16%, passing the limit was not always enough
PGC1a acetyl inh: lowers PGC1a acetylation signal in U2OS cells | AID 651687 | AlphaScreen anti-acetyl-lysine; with virally co-expressed GCN5 acetyltransferase | inhibition, % at 15.6 µM | 350,000 tested, 0.17% active;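 active = every replicate shows inhibition of at least 40%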;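 note: 0% = neutral control wells and 100% = positive control wells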
Cneo AK release: causes C. neoformans cell lysis; adenylate kinase release luminescence, 4 h; normalised: neutral wells 0, clomiphene wells 100; lysis activity, % at 15 µM; AID 651654; 360,000 tested, 0.2% active;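 active = mean lysis activity across replicates of at least 80%, whatever share of replicates individually reach that level; inactive = mean lysis activity below 80%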
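Assay system: Cryptococcus neoformans yeast cells / Dosing: single-point compound dose / Timing: 4 h at 37 °C static, read 1 h later / Measured by: luminescence of released adenylate kinase using an AK detection reagent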
* hit, by the source's call; ! = a repeat was not active.

`Cc1ccc(NC(=O)CN2C(=O)S/C(=C\c3cc(C)n(-c4ccc(C(=O)O)cc4)c3C)C2=O)cc1` gave FGF22 binding 44*, Ecoli rRNA inh -52, Vif inh -12, PglD inh -4, PGC1a acetyl inh 21 and Cneo AK release 1.
Screening Cc1cccc2nc(COc3ccc4ccccc4c3Br)cn12 returned FGF22 binding 0, Ecoli rRNA inh -27*, Vif inh -3 and PGC1a acetyl inh -3.
For C[C@H]1CN([C@@H](C)CO)C(=O)Cc2cc(NC(=O)C3CC3)ccc2O[C@H]1CN(C)S(=O)(=O)c1ccc(F)cc1 the results were FGF22 binding 0, Ecoli rRNA inh 3, PglD inh 9, PGC1a acetyl inh 6 and Cneo AK release -7.
`COc1cccc(C(=O)NCC2(c3ccccc3)CCCC2)c1` gave FGF22 binding 43*, Ecoli rRNA inh -30, Vif inh 2, PglD inh -1 and Cneo AK release -4.
For COc1ccc(/C=N/NC(=S)Nc2cccc(C(=O)O)c2)cc1 the results were Ecoli rRNA inh 4 and Vif inh -4.
O=C(O)CC/C(=N\Nc1ccc(Cl)cc1)c1cccs1 was read as FGF22 binding 0, Ecoli rRNA inh -28*, Vif inh 0, PglD inh -2, PGC1a acetyl inh 5 and Cneo AK release -1.
`CO[C@@H]1CN(C)C(=O)c2cc(NC(=O)NC3CCCCC3)ccc2OC[C@H](C)NC[C@@H]1C` gave FGF22 binding 0, Ecoli rRNA inh 6, PglD inh 4 and Cneo AK release -1.
Screening O=C(c1ccc(CSc2ccccc2)cc1)N1CCN(c2ccccc2)CC1 returned FGF22 binding 43*, Ecoli rRNA inh -5, Vif inh 6, PglD inh 2, PGC1a acetyl inh -3 and Cneo AK release 0.
CC(Sc1nnc(N)s1)C(=O)Nc1ccc2c(c1)OCO2 (configuration not stated) was read as FGF22 binding 0, Ecoli rRNA inh 9, Vif inh 3, PglD inh 1, PGC1a acetyl inh -62 and Cneo AK release 1.
For C[C@@H]1CN([C@H](C)CO)C(=O)c2cc(C#CC3CC3)cnc2O[C@H]1CN(C)S(=O)(=O)c1cccc(F)c1 the results were FGF22 binding 0, Ecoli rRNA inh -1, PglD inh 2, PGC1a acetyl inh 2 and Cneo AK release 37.
For O=[N+]([O-])c1cccc(COc2ccc(CN3CCCC3)cc2)c1 the results were FGF22 binding 1, Ecoli rRNA inh -4, Vif inh -3, PglD inh 3, PGC1a acetyl inh -3 and Cneo AK release 7.
`Cc1cc(-c2nnc(SCC(=O)c3ccc(F)cc3)o2)no1` gave FGF22 binding 44*, Ecoli rRNA inh 12, Vif inh 2, PGC1a acetyl inh -21 and Cneo AK release -2.
`CS(=O)(=O)N1CCN(c2ccc(NC(=S)NC(=O)c3cccs3)cc2)CC1` gave FGF22 binding 44*, Ecoli rRNA inh 5, Vif inh -17 and PGC1a acetyl inh -12.
Cc1noc2ncnc(Oc3ccccc3)c12 was read as Vif inh 1, PglD inh -2, PGC1a acetyl inh -4 and Cneo AK release 1.
CCOC(=O)Cc1cc(=O)[nH]n(-c2ccccc2)c1=O was read as FGF22 binding 44*, Ecoli rRNA inh 8, Vif inh -11, PglD inh -4, PGC1a acetyl inh -14 and Cneo AK release 0.
For CCCC(=O)Nc1ccc2c(c1)OC[C@H](C)N(Cc1ccc(-c3ccccn3)cc1)C[C@@H](C)[C@H](OC)CN(C)C2=O the results were FGF22 binding 0, Ecoli rRNA inh -5, PglD inh 5, PGC1a acetyl inh -32 and Cneo AK release -10.
`CC(=O)Oc1ccc(-c2csnn2)cc1` gave Vif inh 31, PglD inh 2, PGC1a acetyl inh 95* and Cneo AK release 2.
`CCCOP(=O)(OCCC)c1nc(-c2ccccc2)oc1NCc1ccccc1` gave FGF22 binding 43*, Ecoli rRNA inh 0, Vif inh 6, PGC1a acetyl inh 2 and Cneo AK release 1.
Screening Clc1ccc(-c2c[n+](Cc3ccc(Br)cc3)c3n2CCCCC3)cc1 returned FGF22 binding 0, Ecoli rRNA inh -52* and Vif inh -4.
For S=C1NCN(Cc2cccnc2)CN1Cc1ccccc1 the results were FGF22 binding 0, Ecoli rRNA inh -5, Vif inh -1 and PGC1a acetyl inh -5.
For COc1ccc(/C(N)=N/OC(=O)Cc2ccc(OC)c(OC)c2)cc1 the results were FGF22 binding 0, Ecoli rRNA inh -26*, Vif inh -15, PglD inh 0, PGC1a acetyl inh -21 and Cneo AK release -6.
Screening CN1CCc2c(sc3c2C(=O)NC(c2cccs2)N3)C1 (configuration not stated) returned FGF22 binding 0, Ecoli rRNA inh 14, Vif inh 80*, PglD inh 2, PGC1a acetyl inh 7 and Cneo AK release -1.
COc1ccc(NC(=O)CN2CCN(S(=O)(=O)c3ccc(C(C)C)cc3)CC2)cc1OC was read as Vif inh -4, PglD inh -3, PGC1a acetyl inh -20 and Cneo AK release 130*.
Screening O=C(OCC(=O)N1CCC(Cc2ccccc2)CC1)c1ccccc1O returned FGF22 binding 43*, Ecoli rRNA inh -7, Vif inh 2, PglD inh -2, PGC1a acetyl inh 36 and Cneo AK release 3.
Screening Fc1cccc(CCN2C(=S)NC[C@@H]2CC2CCCCC2)c1 returned FGF22 binding 0, Ecoli rRNA inh -23*, Vif inh -5, PglD inh -2, PGC1a acetyl inh -6 and Cneo AK release 10.
For Cc1nn(-c2ccccc2)c(N)c1Sc1ccc([N+](=O)[O-])cc1 the results were Vif inh -2.
C[C@H]1CN(C)C(=O)c2cccc(NS(C)(=O)=O)c2O[C@@H]1CN(C)S(C)(=O)=O was read as Ecoli rRNA inh 1.
CCOC(=O)CN1C(=O)S/C(=C\c2ccc(-c3ccc(C(=O)O)c(Cl)c3)o2)C1=O was read as FGF22 binding 0, Ecoli rRNA inh -24*, Vif inh 15, PglD inh -15, PGC1a acetyl inh -2 and Cneo AK release -1.
